# Assay results taken from PubChem BioAssay AID651654 (Broad Institute, 2012).
# Values joined by “and” are separate entries in the source; they are usually repeats but may differ in a detail not shown here. Identical values can stand only once. The campaign covered roughly 360,000 compounds. About 740 (0.21%) were called active.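 How the source made its calls: active means mean lysis activity across replicates of at least 80%, whatever share of replicates individually reach that level; inactive means mean lysis activity below 80%.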 The list comes from a sample in which actives are over-represented; it also holds similar structures and randomly drawn compounds.
# Assay: fungicidal lysis via adenylate kinase leakage – AK release luminescence, single concentration, primary screen (AID 651654)
# Details: C. neoformans lysis, 4 h, at 15 µM, stronger effect = higher value, normalised: neutral wells 0, clomiphene wells 100
# Summary of the method: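 Assay system: Cryptococcus neoformans yeast cells / Dosing: single-point compound dose / Timing: 4 h at 37 °C static, read 1 h later / Measured by: luminescence of released adenylate kinase using an AK detection reagent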
row,Structure (SMILES),lysis activity
1,C[C@H](CO)N1C[C@H](C)[C@H](CN(C)Cc2ccc(C(F)(F)F)cc2)Oc2c(NC(=O)C3CCOCC3)cccc2C1=O,0.0275% (inactive)
2,C[C@@H]1CCCCO[C@H](CN(C)C)[C@H](C)CN([C@@H](C)CO)C(=O)c2cc(NS(=O)(=O)c3cn(C)cn3)ccc2O1,-0.536% (inactive)
3,COc1cccc(S(=O)(=O)Nc2ccc3c(c2)[C@H]2C[C@H](CC(=O)N4CCCCC4)O[C@@H](CO)[C@H]2O3)c1,-2.67% (inactive)
4,CCCC#Cc1ccc2c(c1)O[C@@H](CN(C)C(=O)c1cccnc1)[C@H](C)CN([C@H](C)CO)S2(=O)=O,-4.36% (inactive)
5,C[C@@H]1CN([C@@H](C)CO)C(=O)c2cc(NC(=O)C3CCCCC3)ccc2O[C@@H]1CN(C)Cc1ccc(C(=O)O)cc1,-4.67% (inactive)
6,O=C(C[C@@H]1C[C@H]2c3cc(NC(=O)Nc4ccccc4)ccc3O[C@H]2[C@@H](CO)O1)NCc1cccnc1,-4.19% (inactive)
7,O=C(NCc1cccc(F)c1)[C@H]1[C@H](CO)[C@H]2Cn3c(cccc3=O)[C@@H]1N2,0.27% (inactive)
8,CO[C@@H]1CN(C)C(=O)c2ccc(NS(=O)(=O)c3ccc(Cl)cc3)cc2OC[C@H](C)N(C(=O)NC(C)C)C[C@H]1C,-5.3% (inactive)
9,C[C@@H]1CN([C@H](C)CO)C(=O)c2cc(NC(=O)CCCN(C)C)ccc2O[C@H]1CN(C)Cc1ccc(C(=O)O)cc1,-1.44% (inactive)
10,C[C@H]1CN([C@@H](C)CO)C(=O)c2cccc(NC(=O)C3CCOCC3)c2O[C@@H]1CN(C)C,-5.09% (inactive)
11,CO[C@@H]1CN(C)C(=O)c2cc(NC(=O)C3CC3)ccc2OC[C@H](C)N(Cc2ccc(F)cc2)C[C@@H]1C,0.205% (inactive)
12,C[C@@H]1CN([C@H](C)CO)C(=O)c2cc(NS(=O)(=O)c3cn(C)cn3)ccc2O[C@@H](C)CCCCO[C@H]1CN(C)C,109% (active)
13,CN1c2ccc(-c3ccccc3)cc2[C@H]2[C@H](CCN2C(=O)c2ccc3c(c2)OCO3)[C@H]1CO,-10.3% (inactive)
14,C[C@@H]1CN([C@H](C)CO)S(=O)(=O)c2ccc(C3=CCCC3)cc2O[C@H]1CN(C)C(=O)c1ccccc1,2.54% (inactive)
15,COc1ccc(S(=O)(=O)N(C)C[C@@H]2Oc3ccc(NC(=O)Nc4c(C)noc4C)cc3C(=O)N([C@H](C)CO)C[C@@H]2C)cc1,-0.689% (inactive) and -2.77% (inactive)
16,COC(=O)C[C@@H]1C[C@H]2c3cc(NC(=O)Nc4ccc(F)cc4)ccc3O[C@H]2[C@@H](CO)O1,-7.03% (inactive)
17,COc1cccc(S(=O)(=O)Nc2ccc3c(c2)[C@@H]2C[C@H](CC(=O)NC4CCCCC4)O[C@H](CO)[C@@H]2O3)c1,116% (active)
18,COCC#Cc1cnc2c(c1)C(=O)N([C@@H](C)CO)C[C@H](C)[C@@H](CN(C)Cc1ccccc1)O2,-2.83% (inactive)
19,C/C=C/c1ccc([C@H]2[C@@H](CNC(=O)NC(C)C)N(C(=O)C3CCC3)[C@H]2CO)cc1,-1.4% (inactive)
20,CCCN(C)C[C@@H]1OCCCC[C@H](C)Oc2ccc(NS(=O)(=O)c3ccc(C)cc3)cc2C(=O)N([C@H](C)CO)C[C@@H]1C,98.4% (active)

row,Structure (SMILES),lysis activity
1,O=C(c1ccccc1)N1CC[C@H]2[C@H](CO)Nc3ccc(-c4ccc(F)cc4)cc3[C@H]21,21.5% (inactive)
2,CC(C)NC(=O)N(C)C[C@H]1Oc2c(NC(=O)c3ccncc3)cccc2C(=O)N([C@@H](C)CO)C[C@H]1C,-2.5% (inactive)
3,Cc1noc(C)c1S(=O)(=O)Nc1ccc2c(c1)C(=O)N([C@@H](C)CO)C[C@@H](C)[C@@H](CN(C)Cc1ccccc1)OCCCC[C@H](C)O2,96.8% (active)
4,COc1ccc(CN(C)C[C@@H]2OCCCC[C@H](C)Oc3ccc(NC(=O)c4ccccc4)cc3C(=O)N([C@H](C)CO)C[C@H]2C)cc1,-1.71% (inactive)
5,CC(=O)N1[C@H](CN(CC2CCC2)C(=O)CN(C)C)[C@@H](c2ccccc2)[C@@H]1CO,-2.74% (inactive)
6,O=C(C[C@H]1C=C[C@H](NS(=O)(=O)c2ccc(F)cc2)[C@H](CO)O1)NCc1ccncn1,-3.14% (inactive)
7,C[C@H](CO)N1C[C@H](C)[C@@H](CN(C)S(=O)(=O)c2ccc(Cl)cc2)Oc2ccc(NS(C)(=O)=O)cc2CC1=O,-5.34% (inactive)
8,CO[C@@H]1CN(C)C(=O)c2ccc(NC(=O)C3CC3)cc2OC[C@@H](C)N(CC2CCOCC2)C[C@H]1C,61.5% (inactive)
9,CO[C@H]1CN(C)C(=O)c2cc(NC(=O)Nc3cccc(F)c3)ccc2OC[C@@H](C)N(C)C[C@@H]1C,7.44% (inactive)
10,Cc1ccc(S(=O)(=O)N[C@@H]2CC[C@H](CCNC(=O)C3CCOCC3)O[C@@H]2CO)cc1,-6.3% (inactive)
11,Cc1ccc(S(=O)(=O)N[C@H]2CC[C@@H](CC(=O)NCCCN(C)C)O[C@H]2CO)cc1,-1.04% (inactive)
12,C[C@@H]1CN([C@H](C)CO)C(=O)c2cc(C#CC3CC3)cnc2O[C@@H]1CN(C)Cc1cccc(C(=O)O)c1,-8.03% (inactive)
13,C[C@@H]1CCCCO[C@H](CN(C)C(=O)NC2CCCCC2)[C@H](C)CN([C@H](C)CO)C(=O)c2cc(NC(=O)c3ccncc3)ccc2O1,-2.46% (inactive)
14,CCCC(=O)Nc1ccc2c(c1)C(=O)N(C)[C@@H]1CC[C@H](CC(=O)Nc3cn(C)nc3C)O[C@H]1CO2,6.15% (inactive)
15,COC(=O)C[C@@H]1CC[C@@H]2[C@H](COc3ccc(NC(=O)Nc4cccc(F)c4)cc3C(=O)N2C)O1,5.11% (inactive)
16,C[C@@H]1CN([C@H](C)CO)C(=O)CCCn2cc(nn2)CO[C@@H]1CN(C)Cc1ccccc1C(=O)O,-0.638% (inactive)
17,Cc1noc(C)c1S(=O)(=O)Nc1ccc2c(c1)CC(=O)N([C@@H](C)CO)C[C@H](C)[C@@H](CN(C)S(=O)(=O)c1cn(C)cn1)O2,117% (active)
18,C[C@H](CO)N1C[C@H](C)[C@@H](CN(C)Cc2ccc(C(=O)Nc3ccccc3N)cc2)Oc2c(NC(=O)C3CC3)cccc2C1=O,-0.959% (inactive)
19,COc1cccc(S(=O)(=O)N[C@H]2CC[C@@H](CC(=O)NCc3ccc(F)cc3)O[C@@H]2CO)c1,3.95% (inactive)
